Screening data as filed in PubChem.
Most compounds without a hit are left out; they make up all but 1.8% or so of the library.
DDE Tn6 FP inh = inhibitors of Tn6 peptide binding to human fibrin DD(E). Fibrin DD(E) TRITC-Tn6 fluorescence polarization displacement. inhibition, % at 8.3 µM. 370,000 compounds, 0.21% hits. AID 720509;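 active means inhibition above a per-campaign cutoff: mean of compounds within control limits plus 3 SD, cut at about 15% in these data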;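 further: 0% = median of all compound wells on the plate and 100% = blocking peptide control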
GRK2 inh = blocks RNA aptamer binding to human GRK2. 330,000 compounds, 0.59% hits. bead flow cytometry, FAM-aptamer displacement from GRK2. AID 488847. inhibition of aptamer binding, % at 10 µM. P25098;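 active means inhibition of aptamer binding above 40%, roughly 3 SD of noise, on plates passing a quality check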;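 further: median bead fluorescence of bound FAM aptamer so fluorescent compounds give negative values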
Target sequence (P25098 whole entry, looked up): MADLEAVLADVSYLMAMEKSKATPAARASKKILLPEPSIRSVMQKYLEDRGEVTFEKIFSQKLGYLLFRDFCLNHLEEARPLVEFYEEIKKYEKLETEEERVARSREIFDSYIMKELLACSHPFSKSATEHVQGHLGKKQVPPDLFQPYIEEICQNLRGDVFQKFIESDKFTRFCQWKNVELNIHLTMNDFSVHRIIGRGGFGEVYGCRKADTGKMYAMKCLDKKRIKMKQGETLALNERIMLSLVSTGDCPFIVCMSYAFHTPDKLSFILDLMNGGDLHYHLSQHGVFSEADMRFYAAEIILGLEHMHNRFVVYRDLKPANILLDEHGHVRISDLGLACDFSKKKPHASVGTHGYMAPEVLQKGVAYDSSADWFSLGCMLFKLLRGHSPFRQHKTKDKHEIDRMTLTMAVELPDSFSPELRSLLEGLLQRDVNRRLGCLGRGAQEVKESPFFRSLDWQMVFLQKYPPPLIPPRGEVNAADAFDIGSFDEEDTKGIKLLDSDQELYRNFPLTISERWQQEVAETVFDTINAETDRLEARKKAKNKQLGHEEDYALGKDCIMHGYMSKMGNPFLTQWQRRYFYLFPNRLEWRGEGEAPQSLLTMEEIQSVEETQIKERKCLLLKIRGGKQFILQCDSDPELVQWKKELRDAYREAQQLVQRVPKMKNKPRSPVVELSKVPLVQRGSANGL
ARNT TACC3 PPI = disrupts binding between human ARNT and TACC3; AlphaScreen His-ARNT PAS-B/GST-TACC3 binding, luminescence; TACC3 fragment carries E629A point mutation; inhibition, % at 9.99 µM; 390,000 compounds, 0.66% hits; AID 623870;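 active means mean inhibition of replicates at least 50% and at least half of replicates each reaching 50%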;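 further: 0% = complete ARNT plus TACC3 wells and 100% = ARNT alone without TACC3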
DDE Tn7 FP inh = DD(E)-Tn7 binding inhibition, primary FP screen; P02675; FP displacement of FITC-Tn7 peptide from fibrin DD(E); 0% = median of compound wells per plate; inhibition, % at 8.3 µM; 370,000 compounds, 0.13% hits; AID 720508;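 active means inhibition above the mean of compounds falling within the control limits plus 3 SD of them, cut at about 14% in these data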;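 further: 0% = plate median of compound wells and 100% = 10 µM Aha-Tn7 peptide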
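Assay system: human fibrin DD(E). Input: DD(E) 2 µM final. Medium: Tris buffer with calcium and detergent, pH 7.8. Compound dosing: single point at 8.3 µM. Timing: 10 min plus 3 h, room temperature. Technique: fluorescence polarization of the labelled Tn7 tracer. Read-out: percent inhibition. Replicates: singlicate testing.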
CAL PDZ FP-1 = human CAL PDZ-peptide interaction inhibition; purified CAL PDZ, TMR-peptide fluorescence polarization, 1 h; Q9HD26; 330,000 compounds, 0.02% hits; AID 504414; inhibition, % at 20 µM;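 active means highest replicate inhibition of at least 40%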;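 further: plate controls were DMSO neutral control wells for no effect and unlabeled competitor peptide control wells for full effect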
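Test system: purified CerCALP PDZ construct; Compound dosing: one concentration, 20 µM compound; Also added: TMR-labelled reporter peptide T*-PRC34 bound in PDZ groove; Read-out: inhibition from polarization loss; Controls: unlabelled peptide and DMSO controls; Signal: FP readout, S and P plane fluorescence; Incubation: 1 h at RT.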
CAL PDZ FP-2 = inhibitors of human CAL PDZ peptide binding; purified CAL PDZ, TMR-peptide fluorescence polarization, 1 h; inhibition, % at 24.9 µM; Q9HD26; 300,000 compounds, 0.92% hits;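 active means mean inhibition of at least 30% with at least half of replicates also reaching 30%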;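 further: 0% = DMSO neutral control and 100% = excess unlabeled competitor peptide PRC23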
* hit, by the source's call; x = no result shown.

SMILES	DDE Tn6 FP inh	GRK2 inh	ARNT TACC3 PPI	DDE Tn7 FP inh	CAL PDZ FP-1	CAL PDZ FP-2
O=C(NC1CCCCC1)C1CCN(c2nccs2)CC1	1	1	x	-6	-2	33*
CC(=O)Nc1ccc(NC(=O)CCc2nc3ccccc3c(=O)[nH]2)cc1	-2	1	x	1	-2	-36
O=C(Nc1ccc(C(=O)N2CCCC2)cc1)C1CCCCC1	0	x	-6	-5	0	-5
O=C(c1cc(COc2c(F)cccc2F)on1)N(Cc1ccccc1)CC1CC1	0	0	-13	-5	-1	64*
Cc1nn(-c2ccccn2)c2c1C(c1ccsc1)C1=C(CCCC1=O)N2 (stereo not given)	2	1	2	-6	-1	-3
O=C(COc1ccccc1-c1ccccc1)NNC(=O)NC1CCCCC1	3	2	0	-3	-2	x
Cc1cc(=O)nc2c3ccccc3n(C(C)C(=O)Nc3c(F)c(F)c(F)c(F)c3F)n12 (stereo not given)	1	1	-6	5	6	82*
Cn1ccnc1CC(O)(c1ccccc1)c1ccccc1	3	1	-2	1	0	x
CCOC(=O)N1CCN(C(=O)CNCc2cccs2)CC1	-15	2	4	-4	-2	47*
COc1ccc(C2(CCN)CC(C)N(C)CC2C)cc1 (stereo not given)	6	0	-5	6	-1	-3
CCOc1ccc2[nH]c3c(NCCOC)ncnc3c2c1	-8	0	4	0	0	12
C=CCSc1ncnc2c1oc1nc3c(cc12)COC(C)(C)C3	-7	3	-5	-4	-1	84*
N=C1SCC(=O)N1c1ncc(Cc2ccccc2Cl)s1	3	x	26	-3	0	30*
Cc1noc(C)c1NC(=O)N(C)C[C@H]1Oc2ncc(C3=CCCC3)cc2C(=O)N([C@@H](C)CO)C[C@H]1C	x	x	-4	x	x	x
CCOP(=O)(c1ccccc1)C(O)c1ccc(F)cc1 (stereo not given)	9	11	-5	2	0	-1
C/C(=N\NC(=O)c1cc2ccccc2cc1O)c1ccccn1	-10	2	69*	7	-2	2
C[C@@H]1CN([C@H](C)CO)C(=O)c2cc(NC(=O)c3ccncc3)ccc2O[C@@H]1CN(C)C(=O)NC1CCCCC1	x	x	-2	x	x	x
COC(=O)Cc1[nH]n(-c2nc3ccccc3s2)c(=O)c1C(C)=O	3	3	10	10	0	0
Cc1ccc2nc3n(c(=O)c2c1)-c1ccc(Cl)cc1C(=O)NC3CC(C)C (stereo not given)	6	0	x	12	x	x
CCOC(=O)NCCOC(=O)Nc1ccc(Cl)cc1	8	1	-2	0	-1	0
Cc1cccc(/C(N)=N/OC(=O)c2cccs2)c1	11	2	6	1	-2	53*
C[C@@H]1CN([C@H](C)CO)C(=O)Cc2cc(NC(=O)Cn3cnnn3)ccc2O[C@H]1CN(C)CC1CC1	x	x	-2	x	x	x
Cc1cc(C)n(-c2ccc(C(=O)OCC(=O)NCc3ccco3)cc2)n1	4	2	7	1	x	40*
CC(C)(C)c1ccc(/C=N/N2CCN(c3ccccn3)CC2)cc1	1	1	7	-3	-1	53*
Cc1cc(NC(=O)CN(C)S(=O)(=O)c2cccc(Cl)c2)no1	-2	1	1	3	0	112*
